Bioassay records (PubChem BioAssay)
PAFAH1B2 inh = PAFAH1B2 enzyme inhibitors, primary screen, biochemical, fluorescence polarization, human | recombinant PAFAH1B2, FP-rhodamine activity probe | hit rate 1.2% among 340,000 | inhibition, % at 3.39 µM | Platelet-activating factor acetylhydrolase IB subunit alpha2 (Homo sapiens), P68402;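 active means inhibition above the mean of all tested compounds plus 3 SD, cut at about 24% in these data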
Target sequence (P68402 whole entry, looked up): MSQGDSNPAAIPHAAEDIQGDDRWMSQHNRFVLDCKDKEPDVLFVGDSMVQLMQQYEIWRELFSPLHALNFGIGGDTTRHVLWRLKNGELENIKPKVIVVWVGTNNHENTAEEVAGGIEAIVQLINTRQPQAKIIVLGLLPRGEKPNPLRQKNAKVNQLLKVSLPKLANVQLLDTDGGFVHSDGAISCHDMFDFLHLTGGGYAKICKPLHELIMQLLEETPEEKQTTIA
RBBP9 inh = human RBBP9 inhibitors, primary screen, biochemical, fluorescence polarization, FP-Rh probe, HTS. recombinant RBBP9. inhibition, % at 7.94 µM. hit rate 0.2% among 220,000. AID 1515, 2009;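 active means inhibition above the campaign mean of all tested compounds plus 3 SD, cut at about 14% in these data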
Target sequence (O75884 whole entry, looked up): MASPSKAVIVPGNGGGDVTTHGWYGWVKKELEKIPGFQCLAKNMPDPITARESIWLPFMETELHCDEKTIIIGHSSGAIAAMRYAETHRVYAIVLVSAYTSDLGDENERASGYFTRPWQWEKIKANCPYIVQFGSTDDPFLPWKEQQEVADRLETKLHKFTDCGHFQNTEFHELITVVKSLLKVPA
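Material: RBBP9 protein. Amount: RBBP9 at 2.5 µM in dispensed solution, before mixing. Schedule: 30 min then 45 min, 25 °C. Medium: Tris buffer pH 8.0, NaCl, Pluronic. Measured by: fluorescence polarization. Measure: percent inhibition from mP, scaled between DMSO and no-protein wells. Replication: one well per compound.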
PAFAH2 inh = PAFAH2 enzyme inhibitors, primary screen, biochemical, fluorescence polarization, human; Platelet-activating factor acetylhydrolase 2, cytoplasmic (Homo sapiens), Q99487; recombinant PAFAH2, FP-rhodamine activity probe; inhibition, % at 3.39 µM; hit rate 0.99% among 340,000; AID 492956, 2010;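 active means inhibition above the mean over all tested compounds plus 3 SD, cut at about 30% in these data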;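 further: inhibitors block probe labeling of enzyme so polarization drops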
pPAFAH FP inh = pPAFAH enzyme inhibitors, primary screen, biochemical, fluorescence polarization, human; recombinant pPAFAH, FP-rhodamine probe fluorescence polarization; inhibition, % at 3.39 µM; hit rate 1.5% among 330,000;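 active means inhibition above the mean inhibition across the screen plus 3 SD, cut at about 25% in these data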;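 further: inhibitors block binding of the rhodamine activity-based probe so polarization drops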
PAFAH1B3 inh = PAFAH1B3 enzyme inhibitors, primary screen, biochemical, fluorescence polarization, human | AID 492972, 2010 | recombinant PAFAH1B3, FP-rhodamine probe | Platelet-activating factor acetylhydrolase IB subunit alpha1 (Homo sapiens), Q15102 | hit rate 0.28% among 340,000 | inhibition, % at 3.39 µM;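 active means inhibition above the screen-wide average of all tested compounds plus 3 SD, cut at about 25% in these data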
PAFAH2 FP conf = PAFAH2 enzyme inhibitors, confirmation, biochemical, fluorescence polarization, human; shares compounds with PAFAH2 inh; recombinant PAFAH2, FP-rhodamine activity probe; inhibition, % at 3.39 µM; hit rate 65% among 2,300; AID 493030, 2011;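 active means mean inhibition over three repeats above a set limit taken from the earlier primary screen, cut at about 30% in these data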;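 further: inhibitor blocks binding of rhodamine activity probe so polarization falls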
Numbers stand for hits; n = inactive; x = no result shown; ! = a repeat was not active. Hits are enriched below; roughly 2.7% of the tested compounds scored in any of these assays.

SMILES | PAFAH1B2 inh | RBBP9 inh | PAFAH2 inh | pPAFAH FP inh | PAFAH1B3 inh | PAFAH2 FP conf
CC1=C(C#N)C(=O)NC(=O)/C1=C\c1ccc(-c2cc(C)c(C)cc2[N+](=O)[O-])o1 | n | n | 31.7 | x | n | n
Nc1nc(N)nc(-c2ccc(Oc3ccccc3)cc2)n1 | n | n | n | n | n | x
COc1ccc(N2C(=O)CCC(C(C)=O)=C2C)cc1 | n | n | n | n | n | x
Cc1ccc(S(=O)(=O)N2CCOCC2)cc1C(=O)Nc1cc(S(=O)(=O)N2CCCCC2)ccc1O | n | x | 30 | x | n | n
Cc1nc2c(=O)[nH]c(=S)n(C)c2nc1C | n | n | n | n | n | x
Cc1cc(C)n(-c2ccc(C(=O)OCC(=O)Nc3cc(Cl)ccc3[N+](=O)[O-])cc2)n1 | n | n | n | n | n | x
O=C(Nc1cccc(N2C(=O)C=CC2=O)c1)c1cccs1 | n | x | n | n | n | x
O=C(COC(=O)c1ccc(NS(=O)(=O)c2ccc3c(c2)OCCO3)cc1)NC1CC1 | n | n | 63.6 | n | n | 51.1
CCOc1ccc(NC(=O)COC(=O)c2ccc3c(c2)OCCO3)cc1 | n | x | 59.6 | n | n | 54.3
Cc1ccc(S(=O)(=O)N2CCC(=O)N(C(COCc3ccc(Cl)cc3)C(C)C)CC2)cc1 (stereo not given) | n | n | n | n | n | x
O=[N+]([O-])c1ccc(S(=O)(=O)Nc2nc3ccccc3nc2Nc2ccccc2)cc1 | x | n | x | n | x | x
C[C@H](NS(=O)(=O)c1ccc(Cl)cc1)C(=O)OCC(=O)Nc1cc(S(=O)(=O)N2CCOCC2)ccc1Cl | n | x | n | x | n | x
CCc1cccc(CC)c1NC(=O)COC(=O)c1ccc(F)c(S(=O)(=O)N(CC)CC)c1 | n | n | 30 | n | n | n
O=C(COC(=O)/C=C/c1ccc(S(=O)(=O)N2CCOCC2)cc1)Nc1ccccc1F | n | x | 59.5 | n | n | 42.1
CCN(CC(=O)Nc1c(F)cccc1F)C(=O)Cc1c(C)nc2ccccc2c1C | n | x | n | n | n | x
O=c1[nH]c(CSc2ccccn2)nc2c1oc1ccccc12 | n | n | n | n | n | x
Nc1nnnn1/N=C/c1cc(Br)ccc1O | x | x | x | n | x | x
CN(C)S(=O)(=O)c1ccc(C(=O)OCc2nnc(-c3ccccc3)o2)cc1 | n | n | n | n | n | x
COc1ccc(NS(=O)(=O)c2cccc(C(=O)NCC(c3ccco3)N3CCCC3)c2)cc1 (stereo not given) | n | x | n | n | n | x
C/C(N)=C(/C#N)C(=O)CSc1nnc(Nc2c(C)cccc2C)s1 | n | n | 32! | n | n | n
Cc1cc(Br)cc2c(C(=O)Nc3c(C)n(C)n(-c4ccccc4)c3=O)cc(-c3cccs3)nc12 | n | n | n | n | n | x
Cc1ccc(Cl)cc1NC(=O)COC(=O)C1CC1 | n | n | n | n | n | x
COc1ccccc1Nc1nc(N)nc(CSC(=S)N2CCCCC2)n1 | n | n | 37.2 | n | n | n
Cc1ccc(NC(=O)COC(=O)c2ccc(OC(F)F)cc2)cc1S(=O)(=O)N1CCCCC1 | n | x | 51.4 | x | n | 42.2
O=C(NCCc1ccccc1)C1CCCN1S(=O)(=O)c1ccccc1 (stereo not given) | x | n | x | n | x | x
SMILES | PAFAH1B2 inh | RBBP9 inh | PAFAH2 inh | pPAFAH FP inh | PAFAH1B3 inh | PAFAH2 FP conf
O=C(CCS(=O)(=O)c1ccc(Br)cc1)N1CCN(c2ccccc2)CC1 | n | n | 33 | n | n | n
Cc1ccc(N2CCN(C(=O)c3ccccc3NC(=O)C3CC=CCC3C(=O)O)CC2)cc1 (stereo not given) | n | n | 66 | n | n | 57
CC(=O)Oc1ccc2nc(/C=C/c3ccc(C=O)cc3)oc(=O)c2c1 | n | x | n | n | n | x
O=C(COC(=O)C1C2CC3OC(=O)C1C3C2)Nc1ccc(F)cc1 (stereo not given) | n | x | 78 | n | n | 69
CCN(CC)S(=O)(=O)c1ccc(O)c(NC(=O)CN2CCc3ccccc3C2)c1 | n | n | 56 | n | n | 56
Cc1cccc(C)c1NC(=O)CN(C)CC(=O)c1c(N)n(Cc2ccccc2)c(=O)n(C)c1=O | n | x | n | n | n | x
Cc1ccc(C(=O)OCC(=O)NCc2ccco2)cc1S(=O)(=O)N1CCOCC1 | n | x | 44 | n | n | 39
O=C(Nc1ccccc1)c1ccc(-c2ccc([N+](=O)[O-])cc2)o1 | n | x | n | n | n | x
O=C(COC(=O)c1c[nH]c2ccccc12)Nc1ccc([N+](=O)[O-])cc1 | n | x | 72.6 | n | n | 72.7
